Assay results reported in ChEMBL document CHEMBL1123080, “Synthesis and antiviral activity of the carbocyclic analogues of (E)-5-(2-halovinyl)-2'-deoxyuridines and (E)-5-(2-halovinyl)-2'-deoxycytidines” (1985).
Converted amounts (≈) assume the structure as drawn.

test system: Vaccinia virus; assay: Minimum inhibitory concentration (MIC) required to reduce vaccinia virus induced cytopathogenicity in primary rabbit kidney cell cultures; format: functional; conditions: Orthopoxvirus vaccinia
In short: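 Primary rabbit kidney cell cultures were infected with virus and treated with compound. The MIC is the concentration that reduces virus-induced cytopathogenicity by 50%. Cytotoxicity was scored as microscopically visible alteration of normal cell morphology, with 400 μg/mL the highest concentration tested.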

`O=c1[nH]c(=O)n(C2CC(O)C(CO)C2)cc1/C=C/I` (configuration not stated) and `O=c1[nH]c(=O)n([C@H]2C[C@@H](CO)[C@H](O)C2)cc1/C=C/Br` are the same in MIC50: 300 µg/mL (≈ 793 µM) for the first, 300 µg/mL (≈ 906 µM) for the second.

Compared with `Nc1nc(=O)n(C2CC(O)C(CO)C2)cc1/C=C/Br` (configuration not stated), `O=c1[nH]c(=O)n([C@@H]2C[C@H](CO)[C@@H](O)C2)cc1I` is lower in MIC50: over 200 µg/mL for the first, 20 µg/mL (≈ 56.8 µM) for the second.

First: O=c1[nH]c(=O)n([C@H]2C[C@H](O)[C@@H](CO)O2)cc1/C=C/I
Second: O=c1[nH]c(=O)n([C@H]2C[C@H](O)[C@@H](CO)O2)cc1I [IDOXURIDINE]
The MIC50 of the first is 35-fold higher: 7 µg/mL (≈ 18.4 µM) for the first, 0.2 µg/mL (≈ 0.565 µM) for the second.

For `NC1NC(=O)N([C@H]2C[C@H](O)[C@@H](CO)O2)C=C1/C=C/Br` (some centres not stated), the MIC50 was 200 µg/mL (≈ 598 µM).
